Assay results as given in ChEMBL document CHEMBL4342515, “Boron Accumulation in Brain Tumor Cells through Boc-Protected Tryptophan as a Carrier for Boron Neutron Capture Therapy” (ACS Med Chem Lett, 2020).
Active and inactive are the calls of the source. No cut-off for these calls is given here.

Assays:
[1] = Ratio of drug uptake in human LN229 cells to drug uptake in mouse 3T3 cells measured at 1 hr; format: ADME, cell-based
[2] = Aqueous solubility of compound; format: physicochemical; conditions: buffer
NIH3T3 = assay: Downregulation of LAT-1 expression in mouse 3T3 cells at 50 uM incubated for 2 hrs by Western blot analysis; format: functional, cell-based
In short: (§1)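 Western blot for LAT-1 protein in the three cell lines after 2 h incubation with the derivatives. Primary antibodies: LAT-1 (1:2500) and α-tubulin (1:5000) as loading reference. Qualitative comparison of expression level.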

[3] = Drug uptake in human U87MG cells at 50 uM incubated for 2 hrs by ICP-MS analysis; format: ADME, cell-based; conditions: u-87mg atcc
[4] = Drug uptake in human LN229 cells at 50 uM incubated for 1 hr by ICP-MS analysis; format: ADME, cell-based; conditions: ln-229, 1 h
LN-229 [5] = assay: Effect on LAT-1 expression in human LN229 cells at 50 uM incubated for 2 hrs by Western blot analysis; format: functional, cell-based; in short: as §1
[6] = Drug uptake in human U87MG cells at 50 uM measured upto 4 hrs by ICP-MS analysis; format: ADME, cell-based; conditions: u-87mg atcc
In short: (§2)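 Cellular boron accumulation was measured by ICP-MS as boron concentration (ppm) at time points over the incubation, up to 4 h. Mouse 3T3 cells served as the normal reference for the tumor/normal (T/N) ratio.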

U-87 MG [7] = assay: Effect on LAT-1 expression in human U87MG cells at 50 uM incubated for 2 hrs by Western blot analysis; format: functional, cell-based; conditions: U-87MG ATCC; in short: as §1
U-87 MG [8] = assay: Cytotoxicity against human U87MG cells assessed as cell viability at 50 uM incubated for 1 hr followed by neutron irradiation for 3 mins by WST-1 assay; format: functional, cell-based; conditions: U-87MG ATCC
[9] = Ratio of drug uptake in human LN229 cells to drug uptake in mouse 3T3 cells measured up to 4 hrs; format: ADME, cell-based
[10] = Ratio of drug uptake in human U87MG cells to drug uptake in mouse 3T3 cells measured up to 4 hrs; format: ADME, cell-based
[11] = Cytotoxicity against mouse 3T3 cells assessed as cell viability incubated for 24 hrs by WST-1 assay (reference value: 57 %); format: cell-based; conditions: NIH3T3 cells, read-out: Activity
LN-229 [12] = assay: Cytotoxicity against human LN229 cells assessed as cell viability at 100 uM incubated for 24 hrs by WST-1 assay (reference value: 91 %); format: functional; conditions: LN-229, 24 h, read-out: Activity
[13] = Drug uptake in human LN229 cells at 50 uM measured upto 4 hrs by ICP-MS analysis; format: ADME, cell-based; conditions: ln-229, 4 h; in short: as §2
U-87 MG [14] = assay: Cytotoxicity against human U87MG cells assessed as cell viability at 100 uM incubated for 24 hrs by WST-1 assay (reference value: 97 %); format: functional, U-87MG ATCC; conditions: read-out: Activity
LN-229 [15] = assay: Cytotoxicity against human LN229 cells assessed as cell viability at 50 uM incubated for 1 hr followed by neutron irradiation for 3 mins by WST-1 assay; format: functional, cell-based

SMILES: COC(=O)C(Cc1cn(C(=O)OC(C)(C)C)c2ccc(B3OC(C)(C)C(C)(C)O3)cc12)N(C(=O)OC(C)(C)C)C(=O)OC(C)(C)C (configuration not stated)
- Ratio [1]: > 9.66
- solubility [2]: Insoluble
- Activity (NIH3T3): Active
- Drug uptake [3]: 300 ppm
- Drug uptake [4]: 450 ppm
- Activity (LN-229 [5]): inactive
- Drug uptake [6]: Active
- Activity (U-87 MG [7]): inactive
- Activity (U-87 MG [8]): Active
- Ratio [9]: > 5
- Ratio [10]: > 5
- viability at 24 h [11]: 60.2%
- viability at 100 µM (LN-229 [12]): 60.7%
- Drug uptake [13]: Active
- viability at 100 µM (U-87 MG [14]): 67.4%
- Activity (LN-229 [15]): Active

SMILES: COC(=O)C(Cc1cn(C(=O)OC(C)(C)C)c2ccc(B3OC(C)(C)C(C)(C)O3)cc12)N(C(C)=O)C(=O)OC(C)(C)C (configuration not stated)
- solubility [2]: Insoluble
- Drug uptake [3]: 300 ppm
- Drug uptake [6]: Active
- Activity (U-87 MG [8]): Active
- viability at 24 h [11]: 63.6%
- viability at 100 µM (LN-229 [12]): 70.8%
- Drug uptake [13]: Active
- viability at 100 µM (U-87 MG [14]): 70.2%
- Activity (LN-229 [15]): Active

SMILES: COC(=O)C(Cc1c[nH]c2ccc(B3OC(C)(C)C(C)(C)O3)cc12)NC(C)=O (configuration not stated)
- Activity (NIH3T3): Active
- Activity (LN-229 [5]): inactive
- Drug uptake [6]: Not Active
- Activity (U-87 MG [7]): inactive
- viability at 24 h [11]: 60.2%
- viability at 100 µM (LN-229 [12]): 69.9%
- Drug uptake [13]: Not Active
- viability at 100 µM (U-87 MG [14]): 66.2%

SMILES: COC(=O)C(Cc1cn(C(=O)OC(C)(C)C)c2cc(B3OC(C)(C)C(C)(C)O3)ccc12)N(C(=O)OC(C)(C)C)C(=O)OC(C)(C)C (configuration not stated)
- solubility [2]: Insoluble
- Activity (NIH3T3): Active
- Activity (LN-229 [5]): inactive
- Drug uptake [6]: 300 ppm
- Activity (U-87 MG [7]): inactive
- Activity (U-87 MG [8]): Active
- Ratio [9]: > 5
- Ratio [10]: > 5
- viability at 24 h [11]: 63.6%
- viability at 100 µM (LN-229 [12]): 53.2%
- Drug uptake [13]: 300 ppm
- viability at 100 µM (U-87 MG [14]): 60.1%
- Activity (LN-229 [15]): Active

SMILES: N[C@@H](Cc1ccc(B(O)O)cc1)C(=O)O
- Ratio [1]: 2.3
- Activity (NIH3T3): Active
- Drug uptake [4]: < 50 ppm
- Activity (LN-229 [5]): inactive
- Activity (U-87 MG [7]): inactive
- Activity (U-87 MG [8]): Active
- viability at 24 h [11]: 110%
- viability at 100 µM (LN-229 [12]): 79.6%
- viability at 100 µM (U-87 MG [14]): 67%
- Activity (LN-229 [15]): Active

SMILES: COC(=O)C(Cc1c(B2OC(C)(C)C(C)(C)O2)[nH]c2c(B3OC(C)(C)C(C)(C)O3)cccc12)N=[N+]=[N-] (configuration not stated)
- viability at 24 h [11]: 66.6%
- viability at 100 µM (LN-229 [12]): 57.2%
- viability at 100 µM (U-87 MG [14]): 61.3%

SMILES: COC(=O)C(N)Cc1c[nH]c2ccc(B3OC(C)(C)C(C)(C)O3)cc12 (configuration not stated)
- Activity (NIH3T3): Active
- Activity (LN-229 [5]): inactive
- Drug uptake [6]: Not Active
- Activity (U-87 MG [7]): inactive
- viability at 24 h [11]: 53%
- viability at 100 µM (LN-229 [12]): 67.3%
- Drug uptake [13]: Not Active
- viability at 100 µM (U-87 MG [14]): 65.8%
